In ChEMBL document CHEMBL2157989, “Synthesis and biological evaluation of antibody conjugates of phosphate prodrugs of cytotoxic DNA alkylators for the targeted treatment of cancer” (J Med Chem, 2012):
In brackets after ≈: the same amount, converted by molar mass.

How the values were obtained:
[1] = Solubility in toluene at 1.5 mg sonicated for 45 mins followed by centrifugation for 45 mins by UV/Vis spectroscopy; type: physicochemical; details: 0.75 h
In short: (§1)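 Solid compound (~1.5 mg) in the stated solvent was sonicated 45 min, then centrifuged at 1400g for 45 min. The supernatant concentration was read by UV/vis at 340 nm, using ε = 41500 M⁻¹ cm⁻¹ for the free phenols and 34500 M⁻¹ cm⁻¹ for the phosphate prodrugs (pH 7.0 values).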

[2] = Solubility in dioxane at 1.5 mg sonicated for 45 mins followed by centrifugation for 45 mins by UV/Vis spectroscopy; type: physicochemical; details: 0.75 h
[3] = Solubility in ethyl acetate at 1.5 mg sonicated for 45 mins followed by centrifugation for 45 mins by UV/Vis spectroscopy; type: physicochemical; details: 0.75 h; in short: as §1
[4] = Solubility of the compound in 100% buffer at pH 7 at 1.5 mg sonicated for 45 mins followed by centrifugation for 45 mins by UV/Vis spectroscopy; type: physicochemical
[5] = Solubility in methanol at 1.5 mg sonicated for 45 mins followed by centrifugation for 45 mins by UV/Vis spectroscopy; type: physicochemical; details: 0.75 h; in short: as §1
[6] = Solubility in DMA at 1.5 mg sonicated for 45 mins followed by centrifugation for 45 mins by UV/Vis spectroscopy; type: physicochemical; details: 0.75 h; in short: as §1
[7] = Solubility in hexane at 1.5 mg sonicated for 45 mins followed by centrifugation for 45 mins by UV/Vis spectroscopy; type: physicochemical; details: 0.75 h; in short: as §1
[8] = Solubility in THF at 1.5 mg sonicated for 45 mins followed by centrifugation for 45 mins by UV/Vis spectroscopy; type: physicochemical; details: 0.75 h
[9] = Solubility of the compound in 20% DMA and 80% buffer at pH 7 at 1.5 mg sonicated for 45 mins followed by centrifugation for 45 mins by UV/Vis spectroscopy; type: physicochemical
In short: (§2)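 About 1.5 mg of compound is sonicated for 45 min in pH 7.0 buffer containing 10% or 20% DMA, then centrifuged at 1400g for 45 min. Supernatant concentration is read by UV/vis at 340 nm. ε at pH 7.0 is 41500 M⁻¹ cm⁻¹ for DC1–SR₂ compounds and 34500 M⁻¹ cm⁻¹ for phosphate prodrugs.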

[10] = Solubility in chloroform at 1.5 mg sonicated for 45 mins followed by centrifugation for 45 mins by UV/Vis spectroscopy; type: physicochemical; details: 0.75 h; in short: as §1
[11] = Solubility in DMF at 1.5 mg sonicated for 45 mins followed by centrifugation for 45 mins by UV/Vis spectroscopy; type: physicochemical; details: 0.75 h; in short: as §1
[12] = Solubility in water at 1.5 mg sonicated for 45 mins followed by centrifugation for 45 mins by UV/Vis spectroscopy; type: physicochemical; details: 0.75 h; in short: as §1
[13] = Solubility of the compound in 10% DMA and 90% buffer at pH 7 at 1.5 mg sonicated for 45 mins followed by centrifugation for 45 mins by UV/Vis spectroscopy; type: physicochemical; in short: as §2
[14] = Solubility in acetone at 1.5 mg sonicated for 45 mins followed by centrifugation for 45 mins by UV/Vis spectroscopy; type: physicochemical; details: 0.75 h
[15] = Cytotoxicity against human NAMALWA cells assessed as cell survival after 72 hrs by clonogenic assay; type: functional, cell-based; details: NAMALVA
In short: (§3)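 Cells were kept in RPMI 1640 with 10% heat-inactivated FBS at 37 °C and 6% CO₂. They were plated at 1000–5000 cells/well and exposed to 0–3 nM test agent for 72 h. Medium was then replaced and colonies grew for 7–10 days in total after plating. Colonies were fixed and stained with 0.2% crystal violet in 10% formalin/PBS, then counted. Surviving fraction = colonies in treated wells / colonies in control wells; IC₅₀ was taken from this.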

[16] = Solubility in dichloromethane at 1.5 mg sonicated for 45 mins followed by centrifugation for 45 mins by UV/Vis spectroscopy; type: physicochemical; details: 0.75 h
[17] = Solubility of the compound in 5% DMA and 95% buffer at pH 7 at 1.5 mg sonicated for 45 mins followed by centrifugation for 45 mins by UV/Vis spectroscopy; type: physicochemical
In short: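 For buffers with 5% or less DMA, a 50 mM stock of compound in DMA is diluted 20–100 times into pH 7.0 buffer. It is then sonicated for 45 min and centrifuged at 1400g for 45 min. Supernatant is quantified by UV/vis at 340 nm, with ε of 41500 (DC1–SR₂ compounds) or 34500 M⁻¹ cm⁻¹ (phosphate prodrugs).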

Ramos = experiment: Cytotoxicity against human Ramos cells assessed as cell survival after 72 hrs by clonogenic assay; type: functional, cell-based; in short: as §3
HL-60 = experiment: Cytotoxicity against human HL60 cells assessed as cell survival after 72 hrs by clonogenic assay; type: functional, cell-based; details: HL-60, 72 h; in short: as §3
[18] = Solubility in ethanol at 1.5 mg sonicated for 45 mins followed by centrifugation for 45 mins by UV/Vis spectroscopy; type: physicochemical; details: 0.75 h; in short: as §1
COLO 205 = experiment: Cytotoxicity against human COLO205 cells assessed as cell survival after 72 hrs by clonogenic assay; type: functional, cell-based; details: COLO 205, 72 h; in short: as §3
[19] = Solubility in DMSO at 1.5 mg sonicated for 45 mins followed by centrifugation for 45 mins by UV/Vis spectroscopy; type: physicochemical; details: 0.75 h; in short: as §1

| solubility [1] | solubility [2] | solubility [3] | solubility at 0.75 h [4] | solubility [5] | solubility [6] | solubility [7] | solubility [8] | solubility at 0.75 h [9] | solubility [10] | solubility [11] | solubility [12] | solubility at 0.75 h [13] | solubility [14] | solubility [16] | solubility at 0.75 h [17] | solubility [18] | SMILES | IC50 [15] | IC50 (Ramos) | IC50 (HL-60) | other results |
| --- | --- | --- | --- | --- | --- | --- | --- | --- | --- | --- | --- | --- | --- | --- | --- | --- | --- | --- | --- | --- | --- |
| Insoluble | soluble | Insoluble | < 0.1 µM | Insoluble | soluble | Insoluble | soluble | 3 µM (≈ 2.18 µg/mL) | Insoluble | soluble | Insoluble | 1 µM (≈ 0.726 µg/mL) | soluble | Insoluble | < 1 µM | Insoluble | CSSC(C)(C)CCC(=O)Nc1ccc2[nH]c(C(=O)Nc3ccc4[nH]c(C(=O)N5C[C@@H](CCl)c6c5cc(O)c5ccccc65)cc4c3)cc2c1 | 0.021 nM | 0.018 nM | 0.025 nM | IC50 (COLO 205): 0.22 nM; solubility [19]: soluble |
| Insoluble | soluble | Insoluble | < 0.1 µM | Insoluble | soluble | Insoluble | soluble | 3 µM (≈ 2.05 µg/mL) | Insoluble | soluble | Insoluble | 1 µM (≈ 0.684 µg/mL) | soluble | Insoluble | < 1 µM | Insoluble | CSSCCC(=O)Nc1ccc2[nH]c(C(=O)Nc3ccc4[nH]c(C(=O)N5C[C@@H](CCl)c6c5cc(O)c5ccccc65)cc4c3)cc2c1 | 0.01 nM | 0.022 nM | 0.032 nM | IC50 (COLO 205): 0.25 nM; solubility [19]: soluble |
